Our source for the IC50 and T/C values is ChEMBL document CHEMBL1136012, “Synthesis and structure-activity relationships of novel 7-substituted 1,4-dihydro-4-oxo-1-(2-thiazolyl)-1,8-naphthyridine-3-carboxylic acids as antitumor agents. Part 1” (J Med Chem, 2002).

Assay [1] has as its system P388. The experiment in a line: Cytotoxic activity of compound against Murine P388 Leukemia. In kind it is functional, cell-based, Mus musculus. An outline of the steps: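 Murine P388 cells were cultured in EMEM with 10% FBS, 2 mM glutamine, 50 units/mL penicillin and 50 μg/mL streptomycin. They were seeded at (1–2) × 10^4 cells/mL without preincubation and exposed to varying concentrations for 72 h at 37 °C, 5% CO2. MTT was then added for 4 h, formazan dissolved in DMSO and read at 570/690 nm.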

In assay [2] the test system is P388. Put plainly: […] antitumor activity of compound against P388 leukemia cells at a dose of 50 mg/kg. In kind it is functional, Mus musculus. The procedure, abridged: (§1)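 In vivo study: BDF1 mice received 10^6 P388 leukemia cells ip as diluted ascites fluid. Test compounds were suspended in 0.4% CMC and given ip on days 1 and 5 after implantation, with seven mice per group. The endpoint is T/C% = median survival time of the treated group / median survival time of controls × 100.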

Assay [3] concerns P388. Put plainly: […] antitumor activity of compound against P388 leukemia cells at a dose of 3.13 mg/kg. In kind it is functional, Mus musculus. An outline of the steps: as §1
In assay [4] the test system is P388. The experiment in a line: In vitro antitumor activity of compound against P388 leukemia cells at a dose of […] mg/kg. The class given is functional, Mus musculus. Details: concentration or dose not given beside the values.
Assay [5] deals with P388. The experiment in a line: […] antitumor activity of compound against P388 leukemia cells at a dose of 6.25 mg/kg. In kind it is functional. The following applies: Mus musculus. The procedure, abridged:
as §1

Assay [6] can be described thus: Cytotoxic activity of compound against SCaBER bladder squamous human tumor cell line. In kind it is functional, cell-based. The procedure, abridged: (§2)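 Cells were kept in EMEM with 10% FBS, 2 mM glutamine, NEAA and 1 mM sodium pyruvate. They were seeded at (1–2) × 10^4 cells/mL and preincubated for 24 h. They were then exposed to graded concentrations for 72 h at 37 °C in 5% CO2. MTT was added for a further 4 h and the formazan dissolved in DMSO, with absorbance at 570/690 nm.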

The test system of assay [7] is HT-29. The experiment in a line: Cytotoxic activity of compound against HT-29 colon human tumor cell line. The class given is functional, cell-based. The procedure, abridged: (§3)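 Culture was in McCoy's 5A with 10% FBS. Cells were seeded at (1–2) × 10^4 cells/mL, preincubated for 24 h, then incubated with various concentrations for 72 h at 37 °C under 5% CO2. MTT was added for 4 h and the formazan dissolved in DMSO, with A570 read against 690 nm.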

For assay [8], the system named is A-427. The experiment in a line: Cytotoxic activity of compound against A-427 lung human tumor cell line. The class given is functional, cell-based. An outline of the steps:
as §2

Assay [9] concerns G-361. The experiment in a line: Cytotoxic activity of compound against G-361 melanoma human tumor cell line. In kind it is functional, cell-based. An outline of the steps: as §3
The test system of assay [10] is SK-OV-3. Put plainly: Cytotoxic activity of compound against SK-OV-3 ovary human tumor cell line. In kind it is functional, cell-based. The following applies: SK-OV-3, Female gonad. An outline of the steps: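 SK-OV-3 cells were maintained in McCoy's 5A with 15% FBS. After seeding at (1–2) × 10^4 cells/mL and 24 h preincubation, wells received graded concentrations for 72 h at 37 °C, 5% CO2. A 4 h MTT incubation followed, with DMSO solubilization and absorbance at 570/690 nm.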

Assay [11] in a line: Cytotoxic activity of compound against AZ-521 stomach human tumor cell line. In kind it is functional. The procedure, abridged:
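AZ-521 cells were grown in EMEM with 10% FBS, 2 mM glutamine and NEAA. They were plated at (1–2) × 10^4 cells/mL and preincubated for 24 h, then treated with a range of concentrations for 72 h at 37 °C, 5% CO2. After a 4 h MTT step, the formazan was dissolved in DMSO and read at 570 nm (reference 690 nm).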

Where [12] appears, read: Mus musculus, P388, read-out: IC50.

Usually IC50 stands for the concentration that gives 50% inhibition. As to `Cl.NCC1CN(c2nc3c(cc2F)c(=O)c(C(=O)O)cn3-c2nccs2)CCO1` (stereo not given), in assay [1] (setting [12]), the half-maximal inhibitory concentration (IC50) came out at 1.73 µg/mL.
On the same count and under the same terms, in the case of `Cl.NC1CCN(c2nc3c(cc2F)c(=O)c(C(=O)O)cn3-c2nccs2)CC1` it was 1.63 µg/mL.
One may read the T/C as the ratio of treated to control. For the compound `C[C@H]1CN(c2nc3c(cc2F)c(=O)c(C(=O)O)cn3-c2nccs2)C[C@@H]1N.Cl`, the T/C in assay [2] is 238%; in [3] it was 138%; in [4] it was 175%. For the same compound, the IC50 in [1] (setting [12]) worked out at 0.011 µg/mL.
Compound CISPLATIN [listing 1 of 2 here] yielded a half-maximal inhibitory concentration (IC50) in assay [1] (p388) of 0.011 µg/mL.
For `Cl.NCCNc1nc2c(cc1F)c(=O)c(C(=O)O)cn2-c1nccs1`, the IC50 in assay [1] (setting [12]) was > 10 µg/mL.
With CISPLATIN [listing 2 of 2 here], the values for the T/C in assay [3] (Mus musculus) and in assay [5] were 239% and 290%, respectively.
`Cl.NCC1CN(c2nc3c(cc2F)c(=O)c(C(=O)O)cn3-c2nccs2)C[C@H]1Cl` (stereo not given in full): the IC50 in assay [1] (setting [12]) came out at 0.156 µg/mL.
On the same count and under the same terms, in the case of `Cl.NC1CCN(c2nc3c(cc2F)c(=O)c(C(=O)O)cn3-c2ncc(Br)s2)C1` (stereo not given) it was 0.085 µg/mL; in that of `Cl.O=C(O)c1cn(-c2nccs2)c2nc(N3C[C@@H]4CCCN[C@@H]4C3)c(F)cc2c1=O`, 0.304 µg/mL; in that of `CO[C@@H]1CN(c2nc3c(cc2F)c(=O)c(C(=O)O)cn3-c2nccs2)C[C@@H]1N.Cl`, 0.084 µg/mL.
For `Cl.NCCSc1nc2c(cc1F)c(=O)c(C(=O)O)cn2-c1nccs1`, the half-maximal inhibitory concentration (IC50) in [1] (setting [12]) was > 10 µg/mL.
`CN1CC=C2CN(c3nc4c(cc3F)c(=O)c(C(=O)O)cn4-c3nccs3)CC21.Cl` (stereo not given): the half-maximal inhibitory concentration (IC50) in assay [1] (setting [12]) stood at 0.038 µg/mL.
For the compound `Cl.Cn1nccc1-n1cc(C(=O)O)c(=O)c2cc(F)c(N3CCC(N)C3)nc21` (stereo not given), in assay [1] (setting [12]), the half-inhibitory concentration (IC50) was > 10 µg/mL.
Same read-out and setting: in the case of `Cl.NC1CCN(c2nc3c(cc2F)c(=O)c(C(=O)O)cn3-c2cccs2)C1` (stereo not given) it was 1.2 µg/mL.
Compound `CO[C@H]1CN(c2nc3c(cc2F)c(=O)c(C(=O)O)cn3-c2nccs2)C[C@@H]1N.Cl` (stereo in doubt; (S,S)-43j) yielded a half-inhibitory concentration (IC50) in [1] (p388) of 0.023 µg/mL.
With `Cl.NC1C=CC[C@H]2CN(c3nc4c(cc3F)c(=O)c(C(=O)O)cn4-c3nccs3)C[C@@H]12` (stereo not given in full), the IC50 in assay [1] (setting [12]) turned out to be 0.15 µg/mL.
The same measure, in the same setting: in the case of `Cc1cc(-n2cc(C(=O)O)c(=O)c3cc(F)c(N4CCC(N)C4)nc32)on1.Cl` (stereo not given) it was 0.58 µg/mL; in that of `Cl.O=C(O)c1cn(-c2nccs2)c2nc(-n3ccnc3)c(F)cc2c1=O`, > 10 µg/mL.
Same read-out and setting: in the case of `Cl.NCC1CCN(c2nc3c(cc2F)c(=O)c(C(=O)O)cn3-c2nccs2)C1` (stereo not given) it was 0.101 µg/mL; in that of `Cl.NC1CCN(c2nc3c(cc2F)c(=O)c(C(=O)O)cn3-c2ccc(F)cc2)C1` (stereo not given), 2.1 µg/mL; in that of `Cl.NC1CCN(c2nc3c(cc2F)c(=O)c(C(=O)O)cn3-c2nncs2)C1` (stereo not given), 5.5 µg/mL.
Same read-out and setting: in the case of `Cl.O=C(O)c1cn(-c2nccs2)c2nc(N3CCSCC3)c(F)cc2c1=O` it was 1.74 µg/mL; in that of `Cc1nc(-n2cc(C(=O)O)c(=O)c3cc(F)c(N4CCC(N)C4)nc32)sc1C.Cl` (stereo not given), 0.18 µg/mL.
With `CO[C@H]1CN(c2nc3c(cc2F)c(=O)c(C(=O)O)cn3-c2nccs2)C[C@@H]1N.Cl` (stereo in doubt; 43j), the IC50 amounted to 0.78 µg/mL in assay [6]; 2.1 µg/mL in [7]; 0.42 µg/mL in assay [8]; 0.4 µg/mL in [9]; 1.1 µg/mL in assay [10]; 0.038 µg/mL in assay [1] (setting [12]). For the same compound, the IC50 in assay [11] was 0.58 µg/mL. For the same compound, the T/C in assay [2] is >375%; in assay [3] it was 138%; in assay [4], 238%.
Regarding `Cl.NC1CCN(c2nc3c(cc2F)c(=O)c(C(=O)O)cn3-c2ccccn2)C1` (stereo not given), in assay [1] (setting [12]), the IC50 is > 10 µg/mL.
As to `CC1(N)CCN(c2nc3c(cc2F)c(=O)c(C(=O)O)cn3-c2nccs2)C1.Cl` (stereo not given), the results for the T/C in [2], in assay [3] and in [4] were >375%, 138% and 213%, respectively. In addition, in assay [1] (setting [12]), the IC50 amounted to 0.026 µg/mL.
In the case of `COc1ccccc1N1CCN(c2nc3c(cc2F)c(=O)c(C(=O)O)cn3-c2nccs2)CC1.Cl`, the IC50 in [1] (setting [12]) is > 1 µg/mL.
Same read-out and setting: in the case of `Cl.O=C(O)c1cn(-c2nccs2)c2nc(N3CC[C@@H](O)C3)c(F)cc2c1=O` it was 0.065 µg/mL.
In the case of `Cl.NC1CCN(c2c(F)cc3c(=O)c(C(=O)O)cn(-c4nccs4)c3c2F)C1` (stereo not given), the IC50 in assay [1] (setting [12]) came to 55 µg/mL.
